Screening data: PubChem BioAssay, several laboratories
M1 agonist: M1 muscarinic receptor agonists, primary screen, CHO-M1 cells, Fluo-4 calcium, agonist mode. Fluo-4 calcium fluorescence; active compounds read high. B-score at 10 µM. hit rate 3% among 64,000;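 active = fluorescence rise, raw or as B-score row- and column-corrected plate score, outside the 99.7% band of its plate's samples, either direction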
SF1 activator: activators of human SF-1, primary screen, cell-based, CHO-K1, Gal4-SF-1 LBD, luciferase luminescence; Steroidogenic factor 1 (Homo sapiens), Q13285; activation, % at 10 µM; CHO-K1 Gal4-SF-1 LBD luciferase reporter; % increase over DMSO SF-1-specific signal; hit rate 1.9% among 65,000;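 active = activation above the mean activation of all tested compounds plus 3 SD, cut at about 50% in these data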
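Assay system: CHO-K1 cells co-transfected with Gal4 DBD–human SF-1 LBD, 5xGal4 luciferase reporter; doses: 10 µM only; incubation: 20 h compound exposure at 37 °C after 1 h cell settling; signal: luciferase light emission; evaluation: percent activation versus DMSO; repeats: one test per compound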
S1P3 ag: human S1P3 receptor agonists, primary screen, cell-based, primary and confirmation, NFAT-BLA reporter; S1P3 NFAT-BLA reporter cells, agonism, FRET ratio; relative to 1 µM S1P, basal subtracted; activation, % at 4.5 µM; hit rate 0.1% among 60,000; AID 373, 2006;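 active = activation above the screen-wide mean plus 3 SD, cut at about 4.5% in these data, passing the limit was not always enough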
Target sequence (Q99500 whole entry, looked up): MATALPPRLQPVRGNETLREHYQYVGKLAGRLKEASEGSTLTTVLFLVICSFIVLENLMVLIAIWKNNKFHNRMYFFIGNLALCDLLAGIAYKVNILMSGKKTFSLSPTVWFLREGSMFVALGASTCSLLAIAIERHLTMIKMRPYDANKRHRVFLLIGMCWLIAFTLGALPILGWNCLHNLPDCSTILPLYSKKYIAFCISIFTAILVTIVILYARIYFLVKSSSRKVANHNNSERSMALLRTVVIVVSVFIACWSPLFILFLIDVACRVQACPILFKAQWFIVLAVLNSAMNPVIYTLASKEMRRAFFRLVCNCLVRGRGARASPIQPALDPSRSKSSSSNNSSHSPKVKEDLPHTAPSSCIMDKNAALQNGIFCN
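Assay system: stable CHO line with human S1P3, Gα16, NFAT-BLA reporter; Detection: FRET β-lactamase substrate fluorescence, excitation 405 nm, 460/535 nm emission ratio, background-subtracted; Read-out: percent activation versus median 1 µM S1P response, basal-subtracted, per plate; Incubation: cells plated overnight, compound 4 h 37 °C, substrate 2 h RT.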
S1P1 ag-PAM: S1P1 agonists and agonism potentiators, primary screen, cell-based, primary and confirmation screens, CRE-bla reporter; Sphingosine 1-phosphate receptor 1 (Homo sapiens), P21453; S1P1 CRE-bla cells, forskolin, beta-lactamase FRET, potentiator mode; S1P1 agonist co-added at EC20, 2 nM; 100% = saturating reference agonist, 0% = basal; activation, % at 9.5 µM; hit rate 0.57% among 56,000;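 active = activation above a cutoff set at the mean activation of all tested compounds plus 3 SD, cut at about 54% in these data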;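 also: forskolin at 4 µM as EC80 and the EC20 agonist is SEW2871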
RORA act: activators of orphan receptor RORA, primary screen, cell-based, luminescence; Nuclear receptor ROR-alpha (Homo sapiens), P35398; CHO-K1 Gal4-RORA LBD luciferase reporter; percent increase over mock-subtracted basal signal; activation, % at 10 µM; hit rate 1.5% among 65,000; AID 560, 2006;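 active = activation above the mean of all tested compounds plus 3 SD, cut at about 49% in these data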
M1 antagonist: antagonists of rat M1 muscarinic receptor | B-score at 10 µM | CHO-M1 cells, Fluo-4 calcium, ACh EC80 antagonist mode; active compounds read low | Muscarinic acetylcholine receptor M1 (Rattus norvegicus), P08482 | hit rate 3.4% among 64,000;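 active = calcium fluorescence response, raw or row-and-column corrected B-score, differing from the plate sample mean either way at a set confidence level, mostly lower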
M1 antag conf: rat M1 muscarinic receptor antagonists, confirmation, CHO cells, Fluo-4 calcium, duplicate; shares compounds with M1 antagonist; ACh EC80 antagonism; active compounds read low; calcium response (max-min fluorescence) at 10 µM; hit rate 43% among 1,700;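 active = calcium response below the same-plate mean of wells given acetylcholine alone at its 80%-effect dose, minus 3 SD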
mGluR4 antag: human mGluR4 response to M1 antagonist hits, M1 allosteric modulator project, cell-based, antagonist mode, secondary assay 1 | shares compounds with M1 antagonist | hit rate 0.9% among 1,700 | CHO-mGluR4 calcium flux, Fluo-4 fluorescence, glutamate EC80; active compounds read low | fluorescence response (max-min) at 10 µM;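 active = fluorescence response below the plate's average for near-maximal glutamate wells, less 3 SD of those wells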;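 also: raw unnormalized fluorescence span taken in the window right after glutamate addition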
Of the large screens only hits and unclear results are named; the others gave an inactive call (follow-up assays come after a bar, where shown). Sampled rows, rich in hits. Any-hit rate of the full collection: about 8.8%.

CCn1[nH]c(=O)c(=Nc2c(C)n(C)n(-c3ccccc3)c2=O)cc1-c1ccc(Cl)cc1	none
O=C(NCc1cccnc1)NC1(C(F)(F)F)Oc2ccc(Cl)cc2O1 (stereo not given)	M1 antagonist -1.6 | M1 antag conf 410 | mGluR4 antag inactive
c1ccc(-c2nc(NC3CC3)nc(-n3ccnc3)n2)cc1	none
CN1C(=O)C2ON(c3ccccc3)C(c3cccs3)C2C1=O (stereo not given)	M1 antagonist -2.67 | M1 antag conf inactive | mGluR4 antag inactive
CCOC(=O)N1CCC(N2C(=O)c3ccccc3C2Nc2cc(C(=O)OC)cc(C(=O)OC)c2)CC1 (stereo not given)	M1 antagonist -2.8 | M1 antag conf inactive | mGluR4 antag inactive
CCCCNC(=O)c1cc2c(=O)n3cccc(C)c3nc2n1C	none
Cc1ccc(C2C(C(=O)c3cc4ccccc4o3)=C(O)C(=O)N2CCN2CCOCC2)o1 (stereo not given)	M1 antagonist -6.8 | M1 antag conf inactive | mGluR4 antag inactive
C=C1CC2C=C(NC(C)=O)CC(C1)C2 (stereo not given)	none
CC1CCCCN1CCNC(=O)C1CC(=O)N(c2ccc(F)c(Cl)c2)C1 (stereo not given)	M1 antagonist -1.6 | M1 antag conf inactive | mGluR4 antag inactive
CN=C1SC(CC(=O)Nc2cc(Cl)ccc2Cl)C(=O)N1C (stereo not given)	none (no result: S1P1 ag-PAM)
O=C(C1CCC(N2C(=O)C3CC=CCC3C2=O)CC1)N1CCCCC1 (stereo not given)	none
COC(=O)CSc1ccc2nnc(-c3ccc(OC)c(OC)c3)n2n1	none
COC(=O)CNC(=O)c1nn(-c2cccc(OC)c2)c(=O)c2ccccc12	none
Nc1nc(N2CCCCC2)nc2ccccc12	M1 antagonist -5.9 | M1 antag conf 286 | mGluR4 antag inactive
CN1CCN(C(=O)N2c3ccccc3C=Cc3ccccc32)CC1	M1 antagonist -18 | M1 antag conf 20 | mGluR4 antag inactive
Cc1nn(C)c(C)c1S(=O)(=O)Nc1ccc2c(c1)OCO2	M1 antagonist -5.9 | M1 antag conf inactive | mGluR4 antag inactive
O=C(CCN1C(=O)C2C3C=CC(C3)C2C1=O)NC1CCCc2ccccc21 (stereo not given)	none
Cc1cc(C(=O)NCc2cccs2)c(C)o1	none
CC(=O)N1CCN(c2ccc(NC(=O)c3ccc4c(c3)OCCO4)cc2)CC1	none
COc1cc(OC)cc(C(=O)Nc2cccc(NC(C)=O)c2)c1	M1 antagonist -3.6 (no result: S1P1 ag-PAM) | M1 antag conf inactive | mGluR4 antag inactive
COc1ccc(Cl)cc1NC(=O)CCN1CCN(c2ccccc2C)CC1	none (no result: S1P3 ag, S1P1 ag-PAM)
COc1ccc(N2CCN(C(CNC(=O)C3CCCCC3)c3cccnc3)CC2)cc1 (stereo not given)	M1 antagonist -2.9 | M1 antag conf inactive | mGluR4 antag inactive
Cc1oc(-c2ccc(Cl)cc2)[n+]([O-])c1C	M1 antagonist -1.63 | M1 antag conf inactive | mGluR4 antag inactive
CC1CC(C)CN(CC(C)(C)NS(=O)(=O)c2ccccc2)C1 (stereo not given)	M1 antagonist -2.6 | M1 antag conf inactive | mGluR4 antag inactive
CNS(=O)(=O)c1cccc(C(=O)OCC(=O)Nc2ccccc2OC(F)F)c1	none
Cc1ccc(N(CC(=O)Nc2cccc(C)c2)S(=O)(=O)c2cccc3nonc23)cc1	none
Cc1cc(C(=O)CSc2nnnn2-c2ccc(Cl)cc2)c(C)n1CC1CCCO1 (stereo not given)	none
